Reference: ChEMBL document CHEMBL1123512, “Synthesis and biological activity of analogues of beta-chlornaltrexamine and beta-funaltrexamine at opioid receptors” (J Med Chem, 1986)

How the values were obtained:
[1] = Reversible antagonistic activity against opioid receptor in electrically stimulated longitudinal muscle of guinea pig ileum expressed as IC50 of EK by IC50 of control; format: functional
Outline: (§1)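 In guinea pig ileum longitudinal muscle, morphine or ethylketazocine (EK) was tested in the presence of ligand at 10 nM, without washing. The value is the agonist IC50 in the treated preparation divided by the control IC50 in the same preparation.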

[2] = biological target: T1, Opioid receptors; mu/kappa/delta (Homo sapiens, UniProt P41145+P41143+P35372); assay: Irreversible antagonistic activity against opioid receptor in electrically stimulated longitudinal muscle of guinea pig ileum expressed as IC50 of EK by IC50 of control; format: functional, tissue-based
Outline: (§2)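 Guinea pig ileum longitudinal muscle was exposed to ligand at 200 nM for 30 min, then washed thoroughly (30 times), and challenged with morphine or ethylketazocine (EK). The value is the agonist IC50 in the treated preparation divided by the control IC50 in the same preparation.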

[3] = biological target: T1, Opioid receptors; mu/kappa/delta; assay: Irreversible antagonistic activity against opioid receptor in electrically stimulated longitudinal muscle of guinea pig ileum expressed as IC50 of morphine by IC50 of control; format: functional, tissue-based; outline: as §2
[4] = biological target: T2, Opioid receptor (Mus musculus) (UniProt P42866+P32300+P33534); assay: Percent inhibition against opioid receptor in mouse vas deferens at 3 uM; format: tissue-based
[5] = biological target: T1, Opioid receptors; mu/kappa/delta; assay: Percent inhibition against opioid receptor in electrically stimulated longitudinal muscle of guinea pig ileum at 1 uM; format: tissue-based; settings: Cavia porcellus, target entry is the homologue from another species
[6] = biological target: T1, Opioid receptors; mu/kappa/delta; assay: Compound was tested for irreversible antagonistic activity against opioid receptor in mouse vas deferens expressed as IC50 of morphine by IC50 of control; format: functional, tissue-based
[7] = Reversible antagonistic activity against opioid receptor in electrically stimulated longitudinal muscle of guinea pig ileum expressed as IC50 of morphine by IC50 of control; format: functional; outline: as §1
[8] = biological target: T1, Opioid receptors; mu/kappa/delta; assay: (§3) Compound was tested for agonist activity against opioid receptor in electrically stimulated longitudinal muscle of guinea pig ileum; format: functional, tissue-based; settings: Cavia porcellus, target entry is the homologue from another species
[9] = biological target: T1, Opioid receptors; mu/kappa/delta; assay: Compound was tested for irreversible antagonistic activity against opioid receptor in mouse vas deferens expressed as IC50 of DADLE by IC50 of control; format: functional, tissue-based
[10] = biological target: T2, Opioid receptor (Mus musculus); assay: Compound was tested for agonist activity against opioid receptor in mouse vas deferens; format: functional, tissue-based
[11] = biological target: T1, Opioid receptors; mu/kappa/delta; assay: Percent inhibition against opioid receptor in electrically stimulated longitudinal muscle of guinea pig ileum at 100 nM; format: tissue-based; settings: Cavia porcellus, target entry is the homologue from another species
[12] = biological target: T2, Opioid receptor (Mus musculus); assay: Percent inhibition against opioid receptor in mouse vas deferens at 1 uM; format: tissue-based
[13] = biological target: T1, Opioid receptors; mu/kappa/delta; assay: (§4) Compound was tested for irreversible antagonistic activity against opioid receptor in mouse vas deferens; format: functional, tissue-based
[14] = biological target: T1, Opioid receptors; mu/kappa/delta; assay: as §4; format: functional, tissue-based; remark: listed apart in the source
[15] = biological target: T1, Opioid receptors; mu/kappa/delta; assay: as §3; format: functional, tissue-based, Cavia porcellus; settings: target entry is the homologue from another species
[16] = biological target: T2, Opioid receptor (Mus musculus); assay: Compound was tested for irreversible antagonistic activity against opioid receptor in mouse vas deferens at 3 uM; format: functional, tissue-based

T1 sequence (P35372 whole entry, looked up): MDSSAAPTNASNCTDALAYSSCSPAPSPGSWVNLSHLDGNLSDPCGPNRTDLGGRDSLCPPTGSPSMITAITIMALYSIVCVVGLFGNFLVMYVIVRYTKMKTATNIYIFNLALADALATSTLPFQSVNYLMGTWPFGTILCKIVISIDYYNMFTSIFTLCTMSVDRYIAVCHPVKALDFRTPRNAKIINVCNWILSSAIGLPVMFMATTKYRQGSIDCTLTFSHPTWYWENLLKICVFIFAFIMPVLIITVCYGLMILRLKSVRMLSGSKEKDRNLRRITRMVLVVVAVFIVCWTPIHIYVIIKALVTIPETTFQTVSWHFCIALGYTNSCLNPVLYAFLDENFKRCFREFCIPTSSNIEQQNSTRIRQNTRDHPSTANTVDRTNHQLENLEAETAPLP
T1 sequence (P41143 whole entry, looked up): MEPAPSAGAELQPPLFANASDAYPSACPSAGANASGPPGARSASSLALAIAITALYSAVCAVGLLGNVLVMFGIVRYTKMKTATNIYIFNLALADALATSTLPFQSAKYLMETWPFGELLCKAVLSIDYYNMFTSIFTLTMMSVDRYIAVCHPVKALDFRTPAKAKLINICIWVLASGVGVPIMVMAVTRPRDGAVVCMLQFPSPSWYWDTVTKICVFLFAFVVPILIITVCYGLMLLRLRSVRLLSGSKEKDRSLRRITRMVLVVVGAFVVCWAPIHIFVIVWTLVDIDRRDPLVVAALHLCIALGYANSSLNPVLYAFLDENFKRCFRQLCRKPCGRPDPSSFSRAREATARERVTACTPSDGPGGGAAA
T1 sequence (P41145 whole entry, looked up): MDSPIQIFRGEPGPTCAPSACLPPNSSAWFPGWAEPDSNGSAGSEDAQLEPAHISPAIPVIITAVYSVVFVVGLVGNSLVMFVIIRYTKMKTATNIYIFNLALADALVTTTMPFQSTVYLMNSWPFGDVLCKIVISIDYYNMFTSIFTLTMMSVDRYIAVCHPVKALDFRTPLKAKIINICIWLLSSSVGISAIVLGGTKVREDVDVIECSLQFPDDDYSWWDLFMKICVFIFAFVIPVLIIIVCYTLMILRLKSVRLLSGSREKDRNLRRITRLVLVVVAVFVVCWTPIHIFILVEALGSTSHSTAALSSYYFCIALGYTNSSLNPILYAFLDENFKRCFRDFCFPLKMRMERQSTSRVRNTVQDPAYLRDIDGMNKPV
T2 sequence (P32300 whole entry, looked up): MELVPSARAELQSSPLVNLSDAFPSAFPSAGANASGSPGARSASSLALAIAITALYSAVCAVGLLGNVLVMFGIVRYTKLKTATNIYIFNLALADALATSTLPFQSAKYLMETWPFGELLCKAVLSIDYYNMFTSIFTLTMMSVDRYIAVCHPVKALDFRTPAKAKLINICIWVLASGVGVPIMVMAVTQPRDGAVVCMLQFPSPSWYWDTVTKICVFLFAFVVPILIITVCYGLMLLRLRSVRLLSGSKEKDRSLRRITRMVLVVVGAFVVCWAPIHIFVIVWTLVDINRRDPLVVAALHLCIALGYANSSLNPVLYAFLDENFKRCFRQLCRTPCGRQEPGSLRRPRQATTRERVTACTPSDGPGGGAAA
T2 sequence (P33534 whole entry, looked up): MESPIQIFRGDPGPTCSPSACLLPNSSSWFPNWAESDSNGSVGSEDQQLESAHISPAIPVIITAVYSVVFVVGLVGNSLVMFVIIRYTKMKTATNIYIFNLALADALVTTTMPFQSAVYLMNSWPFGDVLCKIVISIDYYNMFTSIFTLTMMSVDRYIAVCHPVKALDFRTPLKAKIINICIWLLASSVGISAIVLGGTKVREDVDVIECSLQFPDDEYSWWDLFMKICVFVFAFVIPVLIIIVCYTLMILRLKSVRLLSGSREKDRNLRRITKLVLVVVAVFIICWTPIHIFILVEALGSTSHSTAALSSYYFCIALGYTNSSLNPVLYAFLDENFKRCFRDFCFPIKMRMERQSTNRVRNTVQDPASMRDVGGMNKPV
T2 sequence (P42866 whole entry, looked up): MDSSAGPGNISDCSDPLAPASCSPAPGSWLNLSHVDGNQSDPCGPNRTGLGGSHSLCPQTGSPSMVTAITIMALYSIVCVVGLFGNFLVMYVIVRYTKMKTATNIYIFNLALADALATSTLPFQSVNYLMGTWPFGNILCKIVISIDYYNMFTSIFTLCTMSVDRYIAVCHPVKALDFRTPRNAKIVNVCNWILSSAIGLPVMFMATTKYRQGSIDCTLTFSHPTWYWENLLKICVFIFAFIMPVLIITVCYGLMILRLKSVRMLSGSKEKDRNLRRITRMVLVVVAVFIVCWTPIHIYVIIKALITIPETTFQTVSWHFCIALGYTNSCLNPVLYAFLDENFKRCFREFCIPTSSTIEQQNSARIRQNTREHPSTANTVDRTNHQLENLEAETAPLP

SMILES | Ratio [1] | Ratio [2] | Ratio [3] | inhibition [4] [%] | inhibition [5] [%] | Ratio [6] | Ratio [7] | IC30 [8] [µM] | Ratio [9] | IC30 [10] [µM] | inhibition [11] [%] | IC20 [8] [µM] | inhibition [12] [%] | Ratio [13] | Ratio [14] | IC50 [15] [µM] | inhibition [16] [%]
CCOC(=O)/C=C/C(=O)NCC(=O)N[C@@H]1CC[C@@]2(O)C3Cc4ccc(O)c5c4C2(CCN3CC2CC2)[C@H]1O5 (stereo partly specified) | 2.5 | 2 | 0.6 | 56 | 42 | 1.8 | 2.5 | 0.01 | 0.8 | 0.007 |  |  |  |  |  |  | 
CCOC(=O)/C=C/C(=O)NCC(=O)NCC(=O)NCC(=O)N[C@@H]1CC[C@@]2(O)C3Cc4ccc(O)c5c4C2(CCN3CC2CC2)[C@H]1O5 (stereo partly specified) | 3.3 | 0.8 | 1.3 |  |  |  | 12.3 |  |  | 0.02 | 45 | 0.01 | 61 | 1.2 |  |  | 
CCOC(=O)/C=C/C(=O)NCC(=O)NCC(=O)N[C@@H]1CC[C@@]2(O)C3Cc4ccc(O)c5c4C2(CCN3CC2CC2)[C@H]1O5 (stereo partly specified) | 4.8 | 1.3 | 3.9 |  |  |  | 16.8 |  |  | 0.01 | 45 | 0.01 | 59 | 4.3 | 1.2 |  | 
O=C(CN(CCCl)CCCl)N[C@@H]1CC[C@@]2(O)C3Cc4ccc(O)c5c4C2(CCN3CC2CC2)[C@H]1O5 (stereo partly specified) |  | 12.3 | 27.4 |  |  |  |  |  | 4 | 0.02 |  |  | 55 |  |  | 0.0038 | 54
